Experimental data from ChEMBL document CHEMBL1166000, “Maximizing chemical diversity of fungal metabolites: biogenetically related Heptaketides of the endolichenic fungus Corynespora sp. (1)” (J Nat Prod, 2010).
Activity calls are given as the source filed them. The rule behind the calls is not given here.

Key:
PC-3M [1] = assay: Inhibition of human PC3M cell migration at 5 uM by wound-healing assay; type: functional, cell-based
PC-3M [2] = assay: Inhibition of cell proliferation in human PC3M cells at 5 uM after 40 hrs by MTT assay; type: functional, cell-based
Summary of the method: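 Antiproliferative (cytotoxicity) screen by the MTT method, with each compound tested at a single concentration of 5 µM.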

COc1cc(O)cc2c1C(=O)C1=C(C[C@](C)(O)OC1)C2=O
inhibition (PC-3M [1]): inactive | inhibition (PC-3M [2]): inactive

COc1cc(OC)c2c(c1O)C(=O)C1=C(CO[C@@](C)(O)C1)C2=O
inhibition (PC-3M [1]): inactive | inhibition (PC-3M [2]): inactive

COc1cc(O)c2c(c1)[C@H](O)C1C[C@](C)(O)OCC1C2=O (stereo partly drawn)
inhibition (PC-3M [1]): inactive | inhibition (PC-3M [2]): inactive

COc1cc(OC)c2c(c1O)C(=O)c1cc(C)ncc1C2=O
inhibition (PC-3M [1]): inactive | inhibition (PC-3M [2]): inactive

COc1cc(OC)c2c(c1)C(=O)C1=C(C2=O)C(OC)OC(C)=C1 (stereo not drawn)
inhibition (PC-3M [1]): inactive | inhibition (PC-3M [2]): inactive

COc1cc(OC)c2c(c1)C(=O)c1cc(C)ncc1C2=O
inhibition (PC-3M [1]): inactive | inhibition (PC-3M [2]): inactive

COc1cc(OC)c2c(c1)[C@H](O)C1C[C@](C)(O)OCC1C2=O (stereo partly drawn)
inhibition (PC-3M [1]): inactive | inhibition (PC-3M [2]): inactive

COc1cc2c(c(OC)c1O)C(=O)C1=C(C[C@](C)(O)OC1)C2=O
inhibition (PC-3M [1]): inactive | inhibition (PC-3M [2]): inactive

COc1cc(OC)c2c(c1)C(=O)C1=C(CO[C@@](C)(O)C1)C2=O
inhibition (PC-3M [1]): inactive | inhibition (PC-3M [2]): inactive
